An excerpt weighted towards active compounds, which were near 1.5% of everything screened.
Hsp70 act – Hsp70 transcriptional activators, primary screen, cell-based, HeLa, Hsp70 promoter luciferase, luminescence, 10 µM | HeLa Hsp70 promoter luciferase reporter; scaled: vehicle 0, proteasome-inhibitor control 100% | 200,000 tested, 0.04% active | AID 1203, 2008 | activation, % at 10 µM;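 active = activation above the mean across all tested compounds plus 3 SD, cutoff set per campaign, cut at about 5.5% in these data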;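 also: 100% = MG132 at 30 µM as the positive control and 0% = DMSO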
p97 inhibitor – inhibitors of human p97 ATPase, primary screen, biochemical | Transitional endoplasmic reticulum ATPase (Homo sapiens), P55072 | 220,000 tested, 0.42% active | recombinant p97 ATPase, Kinase-Glo ATP luminescence, 3 h | inhibition, % at 8 µM; in the data active = inhibition above about 15%;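 also: 0% = DMSO vehicle and 100% = wells lacking enzyme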
PP1 inh – PP1-alpha phosphatase inhibitors, primary screen, counter-screen for PP5 inhibitor project, biochemical, fluorescence, OMFP substrate, single point; 320,000 tested, 0.9% active; purified PP1alpha; inhibition, % at 6.7 µM; Serine/threonine-protein phosphatase PP1-alpha catalytic subunit (Homo sapiens), P62136;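 active = inhibition above the mean inhibition of all tested compounds plus 3 SD, computed separately for each screening campaign, cut at about 15% in these data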
Target sequence (P62136 whole entry, looked up): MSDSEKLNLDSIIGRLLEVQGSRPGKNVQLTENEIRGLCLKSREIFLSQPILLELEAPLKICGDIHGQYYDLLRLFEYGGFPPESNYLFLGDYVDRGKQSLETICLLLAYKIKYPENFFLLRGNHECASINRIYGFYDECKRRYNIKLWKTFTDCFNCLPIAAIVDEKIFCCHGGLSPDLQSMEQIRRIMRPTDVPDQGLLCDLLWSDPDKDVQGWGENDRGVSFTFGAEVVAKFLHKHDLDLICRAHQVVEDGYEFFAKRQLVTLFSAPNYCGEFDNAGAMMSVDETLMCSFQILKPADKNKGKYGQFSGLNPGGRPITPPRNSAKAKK
PKD1 kinase inh – inhibitors of human PKD1 kinase, biochemical, fluorescence polarization | Serine/threonine-protein kinase D1 (Homo sapiens), Q15139 | PKD1 kinase fluorescence polarization assay | inhibition, % (no concentration beside the values) | 200,000 tested, 0.056% active | AID 797, 2007; in the data active = inhibition above about 50%
RBBP9 inh – human RBBP9 inhibitors, primary screen, biochemical, fluorescence polarization, FP-Rh probe, HTS | Serine hydrolase RBBP9 (Homo sapiens), O75884 | recombinant RBBP9 | inhibition, % at 7.94 µM | 220,000 tested, 0.2% active;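 active = inhibition above the campaign mean of all tested compounds plus 3 SD, cut at about 14% in these data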;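 also: plate controls were DMSO wells with RBBP9 for no effect and wells lacking RBBP9 protein for full effect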
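Assay system: recombinant human RBBP9; Reagent: Serine-hydrolase probe FP-Rh, 375 nM pre-mixing; Doses: 7.94 µM single dose, 0.794% DMSO; Incubation: 30 min then 45 min, 25 °C; Detection: fluorescence polarization (mP), excitation 525 nm, emission 598 nm; Evaluation: percent inhibition from mP, scaled between DMSO and no-protein wells.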
PP5 inh – PP5 phosphatase inhibitors, primary screen, biochemical, fluorescence. purified PP5c, OMFP substrate fluorescence. Serine/threonine-protein phosphatase 5 (Homo sapiens), P53041. 320,000 tested, 0.18% active. AID 1987, 2009. inhibition, % at 6.7 µM;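 active = inhibition above the campaign's mean inhibition across all tested compounds plus 3 SD, cut at about 9.5% in these data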;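 also: 0% = DMSO only and 100% = 100 µM cantharidin control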
* marks the source's active call; other numbers are inactive results; · = no result given.

SMILES	Hsp70 act	p97 inhibitor	PP1 inh	PKD1 kinase inh	RBBP9 inh	PP5 inh
Cc1cc(C(=O)O)ccc1-n1c(C)ccc1C	0	14	27*	3	-4	4
CN(C(=O)CS(=O)(=O)c1cn(CC(=O)N2CCCCC2)c2ccccc12)c1ccccc1	·	·	-1	·	·	0
CCNC(=S)NNC(=O)c1ccccn1	0	-3	-2	4	1	2
Cc1ccc2nc(N(CCCN(C)C)C(=O)c3cc(-c4cccs4)nc4ccccc34)sc2c1	·	·	17*	·	·	5
Cn1c(CNC(=O)c2ccccc2F)nnc1SCCOc1ccccc1	-1	1	-3	2	3	3
Cc1ccc(S(=O)(=O)N2CCN(C(=O)COC(=O)CCCOc3ccccc3)CC2)c(C)c1	·	·	-1	·	·	-1
C(=C\c1ccccc1)/C=N/Nc1nc2ccccc2[nH]1	0	6	16*	19	3	4
O=C(Nc1ccccc1C(=O)N1CCCC1)C1COc2ccccc2O1 (stereo unspecified)	0	7	-2	66*	-3	-1
N=c1c2c(-c3ccccc3)c(-c3ccccc3)n(Cc3ccco3)c2ncn1Cc1ccco1	0	3	16*	2	-6	3
COC(=O)c1cccc(C23CC4(C2)[C@H](CN(Cc2cccnc2)[C@@H]4c2ccccc2)C3c2ccccc2)c1 (stereo partly specified)	·	·	16*	·	·	3
CC1Cc2ccccc2N1c1ncnc(N)c1[N+](=O)[O-] (stereo unspecified)	0	4	-3	68*	-6	0
C=CCSc1nc2ccccc2n1C(=O)/C=C/c1cc(OC)c(OC)c(OC)c1	9.7*	-6	-1	-2	-11	2
COc1ccccc1OCCCC(=O)Nc1nccs1	0	-1	-5	1	1	-3
O=C(CCC(=O)N1CCN(c2ccccn2)CC1)c1ccc(Cl)s1	·	·	0	·	·	3
NC(=O)C1CC12c1ccccc1-c1ccccc12 (stereo unspecified)	·	·	6	·	·	-3
Cc1ccc(N(C(=O)CNC(=O)c2ccco2)C(C(=O)NC2CCCC2)c2ccncc2)cc1C (stereo unspecified)	·	·	-1	·	·	1
O=C(C1=C(O)C(=O)N(CCCN2CCOCC2)C1c1ccc(Cl)cc1)c1cc2ccccc2o1 (stereo unspecified)	·	·	16*	·	·	3
Cc1ccc(-n2c(C)cc(C3=NNC(=NC4CC4)SC3)c2C)cc1C	0	8	16*	1	-6	4
Cc1cc(N/N=C/c2ccc(N(C)C)cc2)nc(NCc2ccccc2)n1	·	4	16*	·	-9	4
O=C(OC[C@H]1O[C@@H](OC(=O)c2cc(O)c(O)c(OC(=O)c3cc(O)c(O)c(O)c3)c2)[C@H](OC(=O)c2cc(O)c(O)c(OC(=O)c3cc(O)c(O)c(O)c3)c2)[C@@H](OC(=O)c2cc(O)c(O)c(OC(=O)c3cc(O)c(O)c(O)c3)c2)[C@@H]1OC(=O)c1cc(O)c(O)c(OC(=O)c2cc(O)c(O)c(O)c2)c1)c1cc(O)c(O)c(OC(=O)c2cc(O)c(O)c(O)c2)c1	·	·	82*	·	·	4
COc1cc(CCN2C(=O)c3cccc4cccc(c34)C2=O)c(S(=O)(=O)NCCCO)cc1OC	-1	1	3	7	-8	0
O=C(Nc1nc(-c2ccccn2)cs1)c1cc(S(=O)(=O)N2CCOCC2)ccc1F	·	·	9	·	·	1
CC1Sc2ccc(S(=O)(=O)N3CCC(C(=O)Nc4ccc(Cl)cc4)CC3)cc2NC1=O (stereo unspecified)	·	·	4	·	·	5
COc1cc2ccccc2cc1C(=O)Nc1ccc(Cc2ccncc2)cc1	0	2	16*	-10	-11	6
O=C(NCc1ccncc1)c1cccc(S(=O)(=O)N2CCc3ccccc32)c1	·	·	-1	·	·	1
SMILES	Hsp70 act	p97 inhibitor	PP1 inh	PKD1 kinase inh	RBBP9 inh	PP5 inh
COC(=O)CCC(=O)OC1(C)C(=O)C=C2C=C(C3CC3)N(CCN3CCOCC3)C=C2C1=O (stereo unspecified)	·	·	1	·	·	9
O=C(O)c1cc(O)c2c(c1)[C@H]([C@H]1c3cc(C(=O)O)cc(O)c3C(=O)c3c(O[C@@H]4O[C@H](CO)[C@@H](O)[C@H](O)[C@H]4O)cccc31)c1cccc(OC3O[C@H](CO)[C@@H](O)[C@H](O)[C@H]3O)c1C2=O (stereo partly specified)	·	·	86*	·	·	9
Cc1cc(C)c2nc(NNC(=O)c3ccc(S(=O)(=O)N4CCCCC4)cc3)sc2c1	0	-2	16*	6	-2	0
CC1(C)S[C@@H]2[C@H](NC(=O)COc3ccccc3)C(=O)N2C1C(=O)OCc1cc2ccccc2n1S(=O)(=O)c1ccccc1 (stereo partly specified)	·	·	25*	·	·	1
Cc1ccc(C(=O)c2c3ccc([N+](=O)[O-])cc3[n+]([O-])n2CCC(N)=O)cc1	·	·	-3	·	·	1
NC(=O)c1csc(-c2ccncc2)n1	0	2	-2	14	-7	7
